Data: ChEMBL document CHEMBL3232877, “Synthesis and activity of tumor-homing peptide iRGD and histone deacetylase inhibitor valproic acid conjugate” (2014)
Positions of bridges follow the written chain, without caps; N, C: chain ends. Residues, ends and D or L forms follow the SMILES beside them. *: point of attachment. Pentanoyl(2-Pr) = CCCC(CCC)C(=O)*

How the values were obtained:
Format in all cases: functional
DU-145 [1] = test: Cytotoxicity against human DU145 cells assessed viable cells at 1.5 mM after 72 hrs by CCK-8 assay (reference value: 100.00 +/- 2.47 %)
Summary of the method: (§1)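 DU-145 cells exposed 72 h to drug or drug equivalent at 0.5 mM or 1.5 mM. Viable cells read by CCK-8, absorbance 450 nm (630 nm reference). Viability % = treated viable cells / mean of untreated group (set 100%); reported as mean ± SEM; one-way ANOVA with Tukey test.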

DU-145 [2] = test: Cell cycle arrest in human DU145 cells assessed as accumulation of cells at G1 phase at 1.5 mM after 24 hrs by flow cytometry (Rvb =64.7 %)
DU-145 [3] = test: Cell cycle arrest in human DU145 cells assessed as accumulation of cells at G2 phase at 1.5 mM after 24 hrs by flow cytometry (reference value: 22.1 %)
DU-145 [4] = test: Cytotoxicity against human DU145 cells assessed viable cells at 0.5 mM after 72 hrs by CCK-8 assay (reference value: 99.97 +/- 0.84 %); summary of the method: as §1

SMILES	Activity (DU-145 [1])	Activity (DU-145 [2])	Activity (DU-145 [3])	Activity (DU-145 [4])
CC(C)C[C@H](NC(=O)[C@H](Cc1ccccc1)NC(=O)CN)C(=O)NCC(=O)N[C@H]1CSSC[C@@H](C(N)=O)NC(=O)[C@H](CC(=O)O)NC(=O)[C@@H]2CCCN2C(=O)CNC(=O)[C@H](CCCCN)NC(=O)[C@H](CC(=O)O)NC(=O)CNC(=O)[C@H](CCCNC(=N)N)NC1=O (H-GFLGCRGDKGPDC-NH2; disulfide 5-13)	58.67%	73.7%	17.7%	70.52%
CCCC(CCC)C(=O)NCC(=O)N[C@@H](Cc1ccccc1)C(=O)N[C@@H](CC(C)C)C(=O)NCC(=O)N[C@H]1CSSC[C@@H](C(N)=O)NC(=O)[C@H](CC(=O)O)NC(=O)[C@@H]2CCCN2C(=O)CNC(=O)[C@H](CCCCN)NC(=O)[C@H](CC(=O)O)NC(=O)CNC(=O)[C@H](CCCNC(=N)N)NC1=O ({Pentanoyl(2-Pr)}-GFLGCRGDKGPDC-NH2; disulfide 5-13)	38.96%	76.3%	15.7%	69.3%
CCCC(CCC)C(=O)O [VALPROIC ACID]	79.87%	62.5%	25.8%	99.56%
